Compound activity deposited in PubChem BioAssay by several laboratories.
CSC inhib – blocks cancer stem cells. cancer stem cell-like cells viability, luminescence. inhibition, % at 7.5 µM. 300,000 tested, 1.1% active. AID 2717; in the data active = inhibition above about 75%; inconclusive = no clear call, values can overlap the other calls; tested in HMLE shEcad cells
SKKanGAS inh – inhibitors of SKKanGAS S. pyogenes growth in kanamycin (SK-promoter or general growth effect); 300,000 tested, 1.3% active; BacTiter-Glo, 6 h; inhibition, % at 7.5 µM;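 active = mean replicate score, as percent of positive control median, at least 50; inconclusive = mean below 50 but one replicate at or above 50; inactive = mean and every replicate below 50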;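 also: strain carries kanamycin resistance gene driven by streptokinase promoter and grows in 40 µg/ml kanamycin; loss of luminescence reflects streptokinase promoter inhibition or plain growth inhibition; 0% = median of DMSO wells and 100% = positive control at its reference dose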
Mdm2-MdmX inh – inhibitors of human Mdm2/MdmX interaction. AID 485346. SaOS-2 split-luciferase Mdm2/MdmX complementation, luminescence. inhibition, % at 8 µM. 330,000 tested, 3% active;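 active = inhibition of at least 50% at 8 µM in the primary screen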
Target sequence (O15151 whole entry, looked up): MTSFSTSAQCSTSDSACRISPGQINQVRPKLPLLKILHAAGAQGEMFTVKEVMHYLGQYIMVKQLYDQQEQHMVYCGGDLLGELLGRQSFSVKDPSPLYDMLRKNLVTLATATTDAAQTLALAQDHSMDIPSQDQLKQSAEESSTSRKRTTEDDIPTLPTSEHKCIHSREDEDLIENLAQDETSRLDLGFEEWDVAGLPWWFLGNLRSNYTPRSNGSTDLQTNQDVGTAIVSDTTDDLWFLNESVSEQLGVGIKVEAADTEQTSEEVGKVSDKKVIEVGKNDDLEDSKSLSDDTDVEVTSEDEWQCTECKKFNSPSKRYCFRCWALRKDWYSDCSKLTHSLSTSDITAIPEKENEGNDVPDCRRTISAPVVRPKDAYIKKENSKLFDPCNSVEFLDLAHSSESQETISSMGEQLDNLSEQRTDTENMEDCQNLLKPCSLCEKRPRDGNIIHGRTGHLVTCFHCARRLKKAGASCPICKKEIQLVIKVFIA
Target sequence (Q00987 whole entry, looked up): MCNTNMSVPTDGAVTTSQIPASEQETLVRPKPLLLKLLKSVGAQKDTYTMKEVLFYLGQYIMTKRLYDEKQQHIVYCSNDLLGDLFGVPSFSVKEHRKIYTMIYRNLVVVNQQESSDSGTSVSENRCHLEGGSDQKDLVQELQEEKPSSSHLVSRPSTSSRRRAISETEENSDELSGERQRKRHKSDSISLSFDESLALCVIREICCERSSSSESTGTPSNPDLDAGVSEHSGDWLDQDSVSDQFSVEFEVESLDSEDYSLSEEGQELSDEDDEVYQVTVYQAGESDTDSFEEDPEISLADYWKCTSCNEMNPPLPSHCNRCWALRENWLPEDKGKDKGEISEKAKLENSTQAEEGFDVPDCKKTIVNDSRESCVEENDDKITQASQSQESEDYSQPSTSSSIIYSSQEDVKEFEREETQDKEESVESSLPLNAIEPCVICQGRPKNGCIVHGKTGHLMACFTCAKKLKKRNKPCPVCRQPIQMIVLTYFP
Beta apoptosis – beta cell apoptosis inhibition | 300,000 tested, 0.8% active | INS-1E cytokine-induced death, ATP luminescence, 48 h; percent of positive-control rescue, neutral wells zero | protection from apoptosis, % (test concentration not listed) | AID 435005;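 active = Every replicate reaches about 75%, or at least half do and their mean reaches it too, limit read from the data; inconclusive = At least half of replicates reach the limit but their mean does not; inactive = Under half of replicates reach the limit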;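 also: 0% = cytokine-treated negative control wells and 100% = positive control rescue; higher means more ATP so stronger rescue from cytokine killing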
Calb FLC – C. albicans growth modulation with fluconazole. C. albicans CaCi-2 (fluconazole-resistant clinical isolate) + fluconazole, Alamar Blue growth, 48 h. growth inhibition, % (test concentration not listed). 300,000 tested, 0.57% active. AID 1979;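 active = growth inhibition above about 58% in most replicates, limit read from the data, passing the limit was not always enough; inconclusive = exactly half the replicates above a set limit; inactive = most replicates below a set limit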;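 also: all wells also contain fluconazole at 8 µg/ml as a sub-toxic cotreatment; 0% = median of DMSO wells and 100% = median of geldanamycin control wells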
T cruzi repl – T. cruzi replication inhibition; T. cruzi beta-gal in NIH3T3, luminescence, 90 h; inhibition, % (test concentration not listed); 300,000 tested, 1.4% active; AID 1885;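 active = mean inhibition across valid replicates above about 55%, limit read from the data; inconclusive = mean below that limit but half or more replicates reach it; inactive = mean below it, under half of replicates reach it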;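 also: signal also drops with host cell toxicity which is not excluded here; 0% = plate median of DMSO wells and 100% = zero luminescence signal; higher percent means less beta-gal luminescence so fewer parasites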
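compound dosing = single 50 nL compound addition per well in DMSO | material = NIH/3T3 host cells with β-galactosidase reporter T. cruzi | input = 5,000 host fibroblasts per well | timing = ≥90 h infection period, 3 h prior cell attachment | read-out basis = percent inhibition of parasite-derived β-gal signal | detection = GalScreen β-gal luminescence, detergent lysis, 60 min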
Mdm2-MdmX conf – human Mdm2/MdmX binding inhibition, confirmed; shares compounds with Mdm2-MdmX inh; luminescent assay; inhibition, % at 8 µM; 10,000 tested, 55% active; AID 489028; in the data active = inhibition above about 40%
FLuc counter – inhibits full-length luciferase, flagging false Mdm2/MdmX hits; 6,200 tested, 77% active; SaOS-2 full-length luciferase counterscreen, luminescence; inhibition, % at 8 µM; shares compounds with Mdm2-MdmX inh;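 active = mean inhibition at 8 µM reaching about 37%, which flags the compound as non-specific, limit read from the data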;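 also: p53-null SaOS-2 cells with luciferase driven by a doxycycline-inducible promoter; compound on cells about two nights before reading with doxycycline added after day one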
* marks the source's active call; other numbers are inactive results. This is a sample that favours compounds with a hit; in the whole collection about 5.7% have one here.

`C#CCOCCOCCOCCNc1nc(N2CCN(C(=O)CCCCCCCCCCNC(=O)[C@H](CCCCN)n3cc(C[C@@H](C)CC)nn3)CC2)nc(N2CCN(C(=O)CCCCCCCCCCNC(=O)[C@@H]([C@H](C)O)n3cc(C)nn3)CC2)n1` gave CSC inhib 19, Mdm2-MdmX inh 97*, Beta apoptosis 99*, Mdm2-MdmX conf 97* and FLuc counter 7.
N#CCC(=O)Nc1ccc(C(=O)OCC(=O)NC(=O)NCc2ccco2)cc1 was read as CSC inhib -4, Mdm2-MdmX inh 26 and Beta apoptosis -1.
For CCOc1ccc(CN(CCC#N)C(=S)NC(=O)c2ccccc2)cc1 the results were CSC inhib 9, SKKanGAS inh 0, Mdm2-MdmX inh -13, Beta apoptosis 19, Calb FLC 0 and T cruzi repl 4.
Screening O=C(Nc1ccc([N+](=O)[O-])cc1)c1nc[nH]c1C(=O)NC1CCCCC1 returned CSC inhib 17, SKKanGAS inh 11, Mdm2-MdmX inh 67*, Beta apoptosis 63, Calb FLC -6, T cruzi repl -25 and Mdm2-MdmX conf 19.
COc1cc(OCc2ccccc2)c(C(=O)/C=C/c2ccc3c(c2)OCO3)c(OC)c1OC was read as CSC inhib 37, SKKanGAS inh -2, Mdm2-MdmX inh 70*, Beta apoptosis -7, Calb FLC 7, T cruzi repl 44 and Mdm2-MdmX conf 37.
For CCCc1cc(=O)oc2c3c(cc(OCC(=O)N[C@@H](C)C(=O)O)c12)OC(C)(C)CC3 the results were CSC inhib 1, SKKanGAS inh 6, Mdm2-MdmX inh 10, Beta apoptosis -2, Calb FLC 0 and T cruzi repl 1.
CSc1cccc(NC(=O)C2CCCN(c3ncnc4c3nc3n4CCCCC3)C2)c1 (configuration not stated) was read as CSC inhib 42, SKKanGAS inh 12, Mdm2-MdmX inh 57*, Beta apoptosis -12, Calb FLC -14, T cruzi repl 17 and Mdm2-MdmX conf -23.
`O=C(CCCN1C(=O)/C(=C/c2ccccc2)SC1=S)N1CCOCC1` gave SKKanGAS inh -8, Mdm2-MdmX inh 30, Beta apoptosis -20, Calb FLC 10 and T cruzi repl -8.
`Cc1cc(C)c2sc(N(CCCN(C)C)C(=O)c3ccc(S(=O)(=O)N(C)Cc4ccccc4)cc3)nc2c1` gave CSC inhib -7, SKKanGAS inh 22, Mdm2-MdmX inh 93*, Calb FLC 2, T cruzi repl 50, Mdm2-MdmX conf 48* and FLuc counter 69*.
Screening COc1ccccc1/C=C/C(=O)OCCN1CCOCC1 returned CSC inhib -9, SKKanGAS inh -10, Mdm2-MdmX inh -8, Beta apoptosis -8, Calb FLC 8 and T cruzi repl -19.
For FC(F)(F)c1cccc(NC(=S)Nc2ccc(Cl)cc2Cl)c1 the results were CSC inhib 65, SKKanGAS inh inconclusive, Mdm2-MdmX inh 11, Beta apoptosis 12, Calb FLC 2 and T cruzi repl 2.
For Cc1ccccc1C(=O)O/N=C(\N)c1ccccc1 the results were CSC inhib -1, SKKanGAS inh 5, Mdm2-MdmX inh 86*, Beta apoptosis 6, Calb FLC -7, T cruzi repl 1, Mdm2-MdmX conf 41* and FLuc counter 114*.
Screening CSCCC(NS(=O)(=O)c1ccccc1)C(=O)OC(C)C(=O)Nc1ccc(Cl)cn1 (configuration not stated) returned CSC inhib -2, Mdm2-MdmX inh 3 and Beta apoptosis -3.
For C=CCn1c(=NC(=O)c2sc3ccccc3c2Cl)sc2cc(S(N)(=O)=O)ccc21 the results were CSC inhib 7, SKKanGAS inh -4, Mdm2-MdmX inh 68*, Beta apoptosis 6, Calb FLC -1, T cruzi repl 35 and Mdm2-MdmX conf 35.
O=c1c2ccccc2c(C=Nc2cccc(O)c2)c(O)n1-c1ccc2c(c1)OCO2 was read as CSC inhib 52, SKKanGAS inh 25, Mdm2-MdmX inh 82*, Beta apoptosis 26, Calb FLC 4, T cruzi repl -7 and Mdm2-MdmX conf 36.
`CN(C)CC1CCCCC1C1(O)c2ccccc2CSc2sccc21` (configuration not stated) gave CSC inhib 12, SKKanGAS inh 3, Mdm2-MdmX inh 61*, Beta apoptosis 5, T cruzi repl 7, Mdm2-MdmX conf 55* and FLuc counter 54*.
For COc1ccccc1N(C(=O)CCl)c1cn(C(C)=O)c2ccccc12 the results were CSC inhib 17, SKKanGAS inh 5, Mdm2-MdmX inh 96*, Beta apoptosis 5, Calb FLC 3, T cruzi repl 6, Mdm2-MdmX conf 100* and FLuc counter 52*.
`O=C(c1ccc(Cl)c(S(=O)(=O)N2CCc3ccccc32)c1)N1CCN(c2ccccc2O)CC1` gave CSC inhib 19, Mdm2-MdmX inh 54*, Beta apoptosis -22 and Mdm2-MdmX conf 6.
Screening O=C(NNC(=S)NC(=O)c1ccccc1[N+](=O)[O-])c1ccccc1 returned CSC inhib 3, SKKanGAS inh 0, Mdm2-MdmX inh 9, Beta apoptosis 0, Calb FLC 10 and T cruzi repl -31.
For Cc1cc(C)cc(C(=O)O/N=C(\N)c2ccc(Br)cc2)c1 the results were CSC inhib 5, SKKanGAS inh -9, Mdm2-MdmX inh 100*, Beta apoptosis 8, Calb FLC -13, T cruzi repl 35, Mdm2-MdmX conf 78* and FLuc counter 90*.
Cc1ccc(OCC(=O)Oc2c(C)cccc2C)cc1C was read as CSC inhib -14, SKKanGAS inh 18, Mdm2-MdmX inh -10, Beta apoptosis -4, Calb FLC 5 and T cruzi repl -9.
Screening O=C1OCCN1/N=C/c1ccc([N+](=O)[O-])o1 returned CSC inhib -2, SKKanGAS inh 45, Mdm2-MdmX inh -15, Calb FLC 22 and T cruzi repl 50.
Screening C=CCn1c(C2CC2)n[nH]c1=S returned CSC inhib -3, SKKanGAS inh -2, Mdm2-MdmX inh -2, Beta apoptosis -4, Calb FLC -7 and T cruzi repl -13.
Screening COc1ccc(NC(=O)c2cc(-c3ccccc3)nc3c2c(C)nn3-c2ccccc2)c(OC)c1 returned CSC inhib -9, SKKanGAS inh -8, Mdm2-MdmX inh 54*, Beta apoptosis 15, Calb FLC 2, T cruzi repl 34 and Mdm2-MdmX conf 9.
For Cc1ccc(O)c(NC(=S)NC(=O)/C=C/c2ccco2)c1 the results were CSC inhib 57, SKKanGAS inh 4, Mdm2-MdmX inh 39, Beta apoptosis -11, Calb FLC -9 and T cruzi repl -5.
